Assay results pooled from the literature.
Compare with care: the assays were run in different laboratories.
Trpc6: Short transient receptor potential channel 6 (Trpc6, Mus musculus, UniProt Q61143)
MMP2: 72 kDa type IV collagenase (MMP2, Homo sapiens, UniProt P08253)
CNR2: Cannabinoid receptor 2 (CNR2, Homo sapiens, UniProt P34972)
ADRB2: Beta-2 adrenergic receptor (ADRB2, Homo sapiens, UniProt P07550)

SMILES	target	test	conditions	IC50 [µM]
C=CC(C)(C)c1cc(/C=C/C(=O)c2ccc(O)cc2)c(OC)cc1O	Histone-lysine N-methyltransferase SETD7 (SETD7, Homo sapiens, UniProt Q8WTS6)	enzyme activity, inhibitor		> 333
COc1cc(O)c(CC=C(C)C)c(O)c1C(=O)/C=C/c1ccc(O)cc1	Cytochrome P450 1B1 (CYP1B1, Homo sapiens, UniProt Q16678)	enzyme activity, inhibitor, fluorescence	15 min, pH 7.4	0.34
COc1c(OCC2CCCC2)cc2c(c1C=O)CC(O)OC2=O (stereo not shown)	Receptor-type tyrosine-protein phosphatase S (PTPRS, Homo sapiens, UniProt Q13332)	enzyme activity, inhibitor, absorbance		0.6 to 0.7
COc1cccc2sc(N(CCN(C)C)C(=O)c3ccc4c(c3)CCCC4)nc12	Trpc6	calcium signal, fluorescence		4.2
Cc1noc(-c2cc3cc(-c4nc(C(=O)NCc5ccncc5)[nH]c4C)ccc3[nH]2)n1	MMP2	enzyme activity, inhibitor		> 20
O=S(=O)(Nc1ccc2cccc(O)c2n1)c1ccc(-c2ccccc2)cc1	MMP2	enzyme activity, inhibitor, fluorescence		48
Cc1noc(-c2cc3cc(-c4cc(C(=O)NCc5ccc(C(=O)O)cc5)nn4C)ccc3[nH]2)n1	MMP2	enzyme activity, inhibitor		> 20
Cc1ccc(NC(=O)c2nc(-c3ccc(Cl)cc3Cl)n(-c3ccc(OS(=O)(=O)CCC(F)(F)F)cc3)c2C)nc1	CNR2	GTPγS binding, antagonist	cell membranes	0.4
COc1cccc2sc(N(CCN3CCCC3)C(=O)c3ccc(Cl)s3)nc12	Trpc6	calcium signal, fluorescence		63.9
COc1ccc2nc(/N=C3/NC(=O)C(=Cc4cc(OC)c(O)c(OC)c4)S3)sc2c1	Aldo-keto reductase family 1 member B1 (Akr1b1, Rattus norvegicus, UniProt P07943)	enzyme activity, inhibitor, absorbance	pH 6.2	10.5
CC(C)(C)OC(=O)NCC#Cc1ccc2c(c1)C=C([N+](=O)[O-])C(C(F)(F)F)O2 (stereo not shown)	P2Y purinoceptor 6 (P2RY6, Homo sapiens, UniProt Q15077)	calcium signal, antagonist		~1
Cc1ccc(NC(=O)c2ccc(C)c(C(F)(F)F)c2)cc1C#Cc1nn(C2CCC(O)CC2)c2ncnc(N)c12 (stereo not shown)	Epithelial discoidin domain-containing receptor 1 (DDR1, Homo sapiens, UniProt Q08345)	enzyme activity, inhibitor, radiometric		0.015
Cc1noc(-c2cc3cc(-c4nc(C(=O)NCC5CCOCC5)[nH]c4C)ccc3[nH]2)n1	MMP2	enzyme activity, inhibitor		> 20
Cc1c(C(=O)N[C@@H]2CCCC[C@@H]2O)nc(-c2ccc(Cl)cc2Cl)n1-c1ccc(OS(=O)(=O)CCC(F)(F)F)cc1 (single isomer, unassigned)	CNR2	GTPγS binding, antagonist	cell membranes	0.44
CCCC[C@H](NC(=O)[C@H](C)c1c(C)[nH]c2ccc(O)cc12)c1ncc(-c2cc3ccccc3nc2OC)[nH]1	Polyamine deacetylase HDAC10 (HDAC10, Homo sapiens, UniProt Q969S8)	enzyme activity, inhibitor		0.43
CN(C)CCC1(c2ccc(Cl)cc2)Cc2ccccc2C(=O)O1 (stereo not shown)	ADRB2	ligand displacement, radioligand	cell membranes	86.8
CC(C)(C)n1nc(-c2ccc3nc(OC4CC4)ccc3c2)c(C(N)=O)c1N	Casein kinase I isoform alpha (CSNK1A1, Homo sapiens, UniProt P48729)	cell-free assay, inhibitor		> 10
COc1ccc2c3ccnc(C(F)(F)F)c3n(CCCCN)c2c1	Serine/threonine-protein kinase haspin (HASPIN, Homo sapiens, UniProt Q8TF76)	enzyme activity, inhibitor, TR-FRET		0.1
N=C(N)NCCCC(NC(=O)C(c1ccccc1)c1ccccc1)C(=O)NCc1ccc(O)cc1 (stereo not shown)	ADRB2	ligand displacement, radioligand	cell membranes	63.1
